Experimental data reported in PMC3865530 (Current pharmaceutical design, 2012).

Key:
Type in all cases: binding
[1] = test system: Tel24 human telomeric quadruplex DNA; test: UV-thermal melting with telomeric quadruplex DNA; details: ligand:DNA ratio 4:1; 80 mM KCl; Tm of free Tel24 67 °C
(CG)4 duplex sequence = test: UV-thermal melting with GC-rich hairpin duplex DNA; details: ligand:DNA ratio 2:1; 80 mM KCl; Tm of free (CG)4 63 °C
Summary of the method: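 Duplex melted in 10 mM K₂HPO₄, 80 mM KCl, 3 mM EDTA, pH 7.3, at 2–3 µM single-strand, in 1 cm quartz cuvettes. Ligand was titrated from stock to compound:DNA ratios up to 4:1. Absorbance at 260 nm was followed while heating at 0.5 °C/min. ΔTm was taken at 2:1, reproducible within ±1 °C.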

AATT duplex sequence = test: UV-thermal melting with AT-rich hairpin duplex DNA; details: ligand:DNA ratio 2:1; 80 mM KCl; Tm of free AATT 69 °C

SMILES	∆Tm of Tel24 quadruplex [1]	∆Tm of (CG)4 duplex ((CG)4 duplex sequence)	∆Tm of AATT duplex (AATT duplex sequence)
COS(=O)(=O)[O-].Cc1cc2c3c([n+](C)c4ccc(F)cc4c3c1)-c1cc(F)ccc1N2C [RHPS4, 3,11-difluoro-6,8,13-trimethyl-8H-quino[4,3,2-kl] acridinium methosulfate]	very similar melting values as DB832	very little affinity	very little affinity
Cn1cc(NC(=O)c2cc(NC(=O)c3cc(NC=O)cn3C)cn2C)cc1C(=O)NCCC(=N)N [Distamycin]	did not show any significant increase	–	strong binder
